From ChEMBL document CHEMBL4145448, “Broad activity of diphenyleneiodonium analogues against Mycobacterium tuberculosis, malaria parasites and bacterial pathogens” (Eur J Med Chem, 2018)
≈ marks a conversion by molar mass, not a printed value.

What was measured:
Plasmodium falciparum [1] = experiment: Growth inhibition of CQ-sensitive GFP-fused Plasmodium falciparum D10 after 90 hrs by ethidium bromide staining based flow cytometry; type: functional, organism-based; conditions: D10, 90 h
How it was run: (§1)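 Parasites cultured in human O+ erythrocytes in RPMI-HEPES pH 7.4 with hypoxanthine, NaHCO3, gentamicin and 0.5% Albumax II under 1% O2/4% CO2 at 37 °C. Synchronised to rings with heparin plus sorbitol. Set up at 1% parasitaemia and 1% haematocrit with 10x compound added. Cultured 90 h to next-cycle trophozoites. Stained with 10 µg/mL ethidium bromide for 1 h, washed, parasitaemia counted by flow cytometry with GFP gating.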

[2] = test system: Mycobacterium tuberculosis; experiment: Antimycobacterial activity against Mycobacterium tuberculosis H37Rv ATCC 25618 after 7 days by resazurin dye based assay; type: functional; conditions: H37Rv ATCC 25618, 168 h
How it was run: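 H37Rv grown at 37 °C in 7H9 with 10% ADC, 0.5% glycerol and 0.02% tyloxapol. Compounds serially diluted in water, 0 to 10 µM, in triplicate. Culture adjusted to OD600 0.001 and incubated 7 days at 37 °C. Resazurin (0.05% w/v) added for 4-24 h and fluorescence read at 590 nm. MIC is the lowest concentration giving complete growth inhibition versus untreated. Rifampicin served as control.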

[3] = Selectivity index, ratio of CC50 for human HepG2 cells in presence of 1% FBS to MIC for Mycobacterium tuberculosis H37Rv ATCC 25618; type: toxicity; conditions: read-out: Selectivity Index
[4] = Selectivity index, ratio of CC50 for human HepG2 cells in presence of 10% FBS to MIC for Mycobacterium tuberculosis H37Rv ATCC 25618; type: toxicity; conditions: read-out: Selectivity Index
[5] = Cytotoxicity against human HepG2 cells after 24 hrs in presence of 1% FBS by resazurin dye based assay; type: cell-based
How it was run: (§2)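 HepG2 cells seeded at 4000/well in DMEM with 1% FBS and allowed to attach for 24 h at 37 °C, 5% CO2. Compounds added from 300 to 0.14 µM in 3-fold steps and incubated 24 h. 10 µM resazurin added for 2 h, fluorescence read at ex/em 560/590. Percent viability computed relative to untreated and negative controls, duplicate wells.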

[6] = Cytotoxicity against human HepG2 cells after 24 hrs in presence of 10% FBS by resazurin dye based assay; type: cell-based
How it was run: as §2, with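 “10%” for “1%”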

[7] = Selectivity index, ratio of CC50 for human HepG2 cells in presence of 1% FBS to IC50 for CQ-sensitive GFP-fused Plasmodium falciparum D10; type: toxicity; conditions: read-out: Ratio IC50
[8] = Selectivity index, ratio of CC50 for human HepG2 cells in presence of 10% FBS to IC50 for CQ-sensitive GFP-fused Plasmodium falciparum D10; type: toxicity; conditions: read-out: Ratio IC50
Plasmodium falciparum [9] = experiment: Growth inhibition of […] GFP-fused Plasmodium falciparum D10 after 90 hrs by ethidium bromide staining based flow cytometry; type: functional, organism-based; conditions: D10, 90 h; how it was run: as §1
[10] = Selectivity index, ratio of CC50 for human HepG2 cells in presence of 1% FBS to IC50 for drug-resistant GFP-fused Plasmodium falciparum D10; type: toxicity; conditions: read-out: Ratio IC50
[11] = Selectivity index, ratio of CC50 for human HepG2 cells in presence of 10% FBS to IC50 for drug-resistant GFP-fused Plasmodium falciparum D10; type: toxicity; conditions: read-out: Ratio IC50

Compound	IC50 (Plasmodium falciparum [1])	MIC [2]	selectivity ratio [3]	selectivity ratio [4]	CC50 at 24 h [5]	CC50 at 24 h [6]	selectivity ratio [7]	selectivity ratio [8]	IC50 (Plasmodium falciparum [9])	selectivity ratio [10]	selectivity ratio [11]
Fc1ccc(Cl)c2c1[I+]c1ccccc1-2	> 1000 nM	0.27 µM	3.4	10	930 nM	2720 nM					
Cc1cccc2c1-c1cccc(Cl)c1[I+]2	110 nM	0.27 µM	0.22	1.8	60.1 nM	486 nM	0.63	5.1			
FC(F)(F)Oc1cccc2c1-c1ccccc1[I+]2	130 nM	0.25 µM	0.21	0.99	50.3 nM	251 nM	0.39	1.9			
COc1ccc(Cl)c2c1[I+]c1ccccc1-2	130 nM	0.51 µM	0.31	0.44	150 nM	224 nM	1.2	1.75			
Fc1cccc2c1-c1c(Cl)cccc1[I+]2	> 1000 nM	1 µM	0.38	0.8	392 nM	833 nM		< 0.83			
Clc1ccc(Cl)c2c1[I+]c1ccccc1-2	> 1000 nM	0.5 µM	1.8	3.7	894 nM	1850 nM					
FC(F)(F)c1cccc2c1-c1ccccc1[I+]2	130 nM	0.26 µM	0.09	0.36	23.6 nM	94.7 nM	0.18	0.72	140 nM	0.18	0.7
Fc1cccc2c1-c1c(F)cccc1[I+]2	840 nM	0.28 µM	0.32	0.58	88.6 nM	161 nM	0.11	0.19			
Fc1cccc2c1-c1cccc(Cl)c1[I+]2	190 nM	0.27 µM	0.19	1.4	52.4 nM	386 nM	0.28	2.1			
Cc1ccc(Cl)c2c1[I+]c1ccccc1-2	110 nM	0.13 µM	0.74	2.8	93 nM	349 nM	0.82	3.1			
Clc1cccc2c1[I+]c1cccc(Cl)c1-2	360 nM	0.26 µM	0.32	2.1	84.6 nM	544 nM	0.23	1.5			
CO[C@H]1/C=C/O[C@@]2(C)Oc3c(C)c(O)c4c(O)c(c(/C=N/N5CCN(C)CC5)c(O)c4c3C2=O)NC(=O)/C(C)=C\C=C\[C@H](C)[C@H](O)[C@@H](C)[C@@H](O)[C@@H](C)[C@H](OC(C)=O)[C@@H]1C [RIFAMPIN]		0.3 to 0.61 µM (≈ 0.247 to 0.502 µg/mL)									
